For 39 compounds, inhibition in vivo results are on record in ChEMBL document CHEMBL1131605, “Synthesis and pharmacological activity of triazolo[1,5-a]triazine derivatives inhibiting eosinophilia” (1998).

Assay type in all cases: functional
The subject of assay [1] is Rattus norvegicus. Kind of assay: Percent inhibition value on the Sephadex-induced lung eosinophilia model at an intraperitoneal (ip) dose of 3 mg/kg. An outline of the steps:
(§1)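 Male Wistar rats, five per group; Sephadex G-200 (0.5 mg/mL in sterile saline, swollen by boiling 5 h), 1 mL injected via tail vein on days 0, 3 and 5; drug or vehicle given ip 10 min before each Sephadex injection. Day 7: lavage with heparinized PBS (37 °C), repeated, pooled; cells counted microscopically. Inhibition (%) from group-mean eosinophil/total-cell ratio versus vehicle.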

The test system of assay [2] is Rattus norvegicus. The assay is described as follows: Percent inhibition value on the Sephadex-induced lung eosinophilia model at an intraperitoneal (ip) dose of 30 mg/kg. An outline of the steps: as §1
The subject of assay [3] is Rattus norvegicus. The assay is described as follows: Percent inhibition value on the Sephadex-induced lung eosinophilia model at an intraperitoneal (ip) dose of 0.1 mg/kg. An outline of the steps:
as §1

Usually inhibition in vivo stands for the change of the read-out against control, counted positive when it falls.

With `Cc1nc2nc(-c3ccc(Cl)cc3)nn2c(=S)n1C`, in assay [1], the inhibition in vivo at 3 mg/kg was 60%.

Turning to `C/N=C(\S)n1nc(-c2ccc(Cl)nc2)nc1N`, the inhibition in vivo at 3 mg/kg in assay [1] was -9%.

Take `Cn1cnc2nc(-c3ccccc3)nn2c1=S`: the inhibition in vivo at 30 mg/kg in assay [2] was -1%.

In the case of `Cn1cnc2nc(-c3ccc(F)cc3)nn2c1=S`, in assay [1], the inhibition in vivo at 3 mg/kg turned out to be 38%.

Consider `C/N=C(\S)n1nc(-c2ccco2)nc1N`, for which the inhibition in vivo at 3 mg/kg in assay [1] stood at 18%.

As for `C/N=C(\S)n1nc(Cc2ccccc2)nc1N`, in assay [1], the inhibition in vivo at 3 mg/kg was -24%.

As to `Cn1cnc2ccccc2c1=S`, the inhibition in vivo at 30 mg/kg in assay [2] turned out to be 22%.

Take `Cn1cnc2nc(-c3ccc(Cl)cc3Cl)nn2c1=S`: the inhibition in vivo at 3 mg/kg in assay [1] was 90%.

With `CSc1nc(N)n2ncnc2n1`, the inhibition in vivo at 30 mg/kg in assay [2] is -7%.

As to `Cn1cnc2nc(-c3ccc(Cl)c(Cl)c3)nn2c1=S`, the inhibition in vivo at 3 mg/kg in assay [1] is 89%.

`C/N=C(\S)n1nc(-c2ccc(Cl)cc2)nc1N`: the inhibition in vivo at 3 mg/kg in assay [1] turned out to be 88%.

In the case of `C/N=C(\S)n1nc(Oc2ccccc2)nc1N`, in assay [1], the inhibition in vivo at 3 mg/kg is -5%.

Take `C[C@@H]1C[C@H]2[C@@H]3CCC4=CC(=O)C=C[C@]4(C)[C@@]3(F)[C@@H](O)C[C@]2(C)[C@@]1(O)C(=O)CO` [DEXAMETHASONE]: the inhibition in vivo at 0.1 mg/kg in assay [3] is 95%.

For the compound `C/N=C(\S)n1nc(-c2ccc(Cl)cn2)nc1N`, in assay [1], the inhibition in vivo at 3 mg/kg is -2%.

Regarding `Cn1cnc2ncnc-2c1S`, in assay [2], the inhibition in vivo at 30 mg/kg was 9%.

On to `C/N=C(\S)n1nc(-c2cccs2)nc1N`, for which, in assay [1], the inhibition in vivo at 3 mg/kg was -7%.

Turning to `Cn1cnc2nc(-c3ccc(Cl)cc3)nn2c1=S`, in assay [1], the inhibition in vivo at 3 mg/kg was 90%. Besides, the inhibition in vivo at 30 mg/kg in assay [2] was 92%.

As to `CCCn1cnc2ncnn2c1=S`, the inhibition in vivo at 30 mg/kg in assay [2] stood at 49%.

For the compound `CCCCn1cnc2ncnn2c1=S`, the inhibition in vivo at 30 mg/kg in assay [2] is 23%.

Turning to `Cc1nc2ncnn2c(=S)n1C`, in assay [2], the inhibition in vivo at 30 mg/kg was found to be 18%.

`CSc1nc(N)nc2ncnn12`: in assay [2], the inhibition in vivo at 30 mg/kg was -29%.

Regarding `C/N=C(\S)n1nc(/C=C/c2ccc(Cl)cc2)nc1N`, in assay [1], the inhibition in vivo at 3 mg/kg came to 25%.

For the compound `Cn1cnc2nc(-c3ccc(C(F)(F)F)cc3)nn2c1=S`, the inhibition in vivo at 3 mg/kg in assay [1] was determined as 87%.

As to `Cn1cnc2ncnn2c1=O`, the inhibition in vivo at 30 mg/kg in assay [2] is 17%.

Take `Cn1c(-c2ccccc2)nc2ncnn2c1=S`: the inhibition in vivo at 30 mg/kg in assay [2] worked out at 29%.

Take `Cn1cnc2nncc-2c1S`: in assay [2], the inhibition in vivo at 30 mg/kg is -13%.

`CNC(=S)n1nc(/N=C/c2ccccc2)nc1N`: the inhibition in vivo at 3 mg/kg in assay [1] is 37%.

Take `Cn1cnc2nc(-c3ccc(C#N)cc3)nn2c1=S`: the inhibition in vivo at 30 mg/kg in assay [2] was 79%.

With `c1nc2nc(NC3CCCCC3)nc(NC3CCCCC3)n2n1`, the inhibition in vivo at 30 mg/kg in assay [2] worked out at 1%.

On to `C/N=C(\S)n1nc(C#Cc2ccccc2)nc1N`, for which, in assay [1], the inhibition in vivo at 3 mg/kg was 0%.

Consider `CNC(=S)n1nc(SC)nc1N`, for which, in assay [2], the inhibition in vivo at 30 mg/kg turned out to be 54%.

`Cn1cnc2nc(-c3ccc(Br)cc3)nn2c1=S`: in assay [1], the inhibition in vivo at 3 mg/kg came to 84%.

As to `CNc1nc(NC)n2ncnc2n1`, in assay [2], the inhibition in vivo at 30 mg/kg was determined as 38%.

Turning to `C/N=C(\S)n1nc(-c2ccc(-c3ccccc3)cc2)nc1N`, the inhibition in vivo at 3 mg/kg in assay [1] was found to be 58%.

`Cn1c(-c2ccccc2)nc2nc(-c3ccc(Cl)cc3)nn2c1=S`: the inhibition in vivo at 3 mg/kg in assay [1] was 5%.

Turning to `C/N=C(\S)n1nc(-c2ccc(Cl)c3ccccc23)nc1N`, the inhibition in vivo at 3 mg/kg in assay [1] worked out at 14%.

Turning to `CCOc1ncnc2ncnn12`, the inhibition in vivo at 30 mg/kg in assay [2] was 6%.

Take `CCOC(=O)C(=O)Nc1nc2ncn(C)c(=S)n2n1`: the inhibition in vivo at 30 mg/kg in assay [2] was -2%.

For `Cn1cnc2ncnn2c1=S`, the inhibition in vivo at 30 mg/kg in assay [2] is 69%.
